Source: ChEMBL document CHEMBL2413060, “Synthesis, biological evaluation and molecular docking studies of some pyrimidine derivatives” (2013)
Values after ≈ are worked out from the molar mass of the structure shown.

Key:
Assay type in all cases: functional
RPMI-8226 = assay: Cytotoxicity against human RPMI8226 cells assessed as growth inhibition at 10 uM; conditions: read-out: GI
How it was run: (§1)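 Single-dose screen on human tumour cell lines. Growth of treated cells is expressed as percent of untreated growth, plotted as a mean graph, and reported as percent growth inhibition.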

CCRF-CEM = assay: Cytotoxicity against human CCRF-CEM cells assessed as growth inhibition at 10 uM; conditions: read-out: GI
Pseudomonas aeruginosa [1] = assay: Antibacterial activity against Pseudomonas aeruginosa ATCC 9027 after 24 hrs by two-fold serial dilution method relative to ofloxacin
Shigella flexneri [2] = assay: Antibacterial activity against Shigella flexneri ATCC 15391 after 24 hrs by two-fold serial dilution method relative to ofloxacin
Shigella flexneri [3] = assay: Antibacterial activity against Shigella flexneri ATCC 15391 after 24 hrs by two-fold serial dilution method; conditions: ATCC 15391, 24 h
How it was run: (§2)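 Two-fold serial broth dilution in sterile nutrient broth at 500, 250, 125, 62.5, 31.25, 15.63, 7.82 and 3.91 µg/ml, with dimethylformamide ≤2.5%. Organisms were pre-grown 24 h in broth, and 0.1 ml inoculum was added per 5 ml tube. Tubes were incubated at 37°C, 24 h for bacteria and 48 h for fungi. MIC was taken as the lowest concentration giving no turbidity.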

Candida albicans [4] = assay: Antifungal activity against Candida albicans ATCC 2091 assessed as diameter of inhibition zone at 1 mg/ml after 48 hrs by cup diffusion method (reference value: 22 mm); conditions: ATCC 2091, 48 h, read-out: DIZ
Shigella flexneri [5] = assay: Antibacterial activity against Shigella flexneri ATCC 15391 assessed as diameter of inhibition zone at 1 mg/ml after 24 hrs by cup diffusion method (reference value: 17 mm); conditions: ATCC 15391, 24 h, read-out: DIZ
Staphylococcus aureus [6] = assay: Antibacterial activity against Staphylococcus aureus ATCC 6538P assessed as diameter of inhibition zone at 1 mg/ml after 24 hrs by cup diffusion method (reference value: 15 mm); conditions: read-out: DIZ
Pseudomonas aeruginosa [7] = assay: Antibacterial activity against Pseudomonas aeruginosa ATCC 9027 assessed as diameter of inhibition zone at 1 mg/ml after 24 hrs by cup diffusion method (reference value: 16 mm); conditions: ATCC 9027, 24 h, read-out: DIZ
T47D = assay: Cytotoxicity against human T47D cells assessed as growth inhibition at 10 uM; conditions: read-out: GI; how it was run: as §1
NCI/ADR-RES = assay: Cytotoxicity against human NCI/ADR-RES cells assessed as growth inhibition at 10 uM; conditions: read-out: GI; how it was run: as §1
PC-3 = assay: Cytotoxicity against human PC3 cells assessed as growth inhibition at 10 uM; conditions: read-out: GI; how it was run: as §1
MCF7 = assay: Cytotoxicity against human MCF7 cells assessed as growth inhibition at 10 uM; conditions: read-out: GI; how it was run: as §1
TK-10 = assay: Cytotoxicity against human TK10 cells assessed as growth inhibition at 10 uM; conditions: read-out: GI
How it was run: (§3)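 Single-dose screen in a sixty-cell human tumour line panel; percent growth of treated cells relative to untreated was read and reported as percentage growth inhibition, shown as a mean graph. Compounds meeting the threshold inhibition criteria went on to five-dose testing.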

CAKI-1 = assay: Cytotoxicity against human Caki1 cells assessed as growth inhibition at 10 uM; conditions: read-out: GI
A498 = assay: Cytotoxicity against human A498 cells assessed as growth inhibition at 10 uM; conditions: read-out: GI
SK-OV-3 = assay: Cytotoxicity against human SKOV3 cells assessed as growth inhibition at 10 uM; conditions: read-out: GI; how it was run: as §1
IGROV-1 = assay: Cytotoxicity against human IGROV1 cells assessed as growth inhibition at 10 uM; conditions: read-out: GI
UACC-62 = assay: Cytotoxicity against human UACC62 cells assessed as growth inhibition at 10 uM; conditions: read-out: GI; how it was run: as §3
SK-MEL-2 = assay: Cytotoxicity against human SK-MEL-2 cells assessed as growth inhibition at 10 uM; conditions: read-out: GI; how it was run: as §1
M14 = assay: Cytotoxicity against human M14 cells assessed as growth inhibition at 10 uM; conditions: read-out: GI
Malme-3M = assay: Cytotoxicity against human MALME-3M cells assessed as growth inhibition at 10 uM; conditions: read-out: GI
SNB-75 = assay: Cytotoxicity against human SNB75 cells assessed as growth inhibition at 10 uM; conditions: read-out: GI; how it was run: as §1
SF-295 = assay: Cytotoxicity against human SF295 cells assessed as growth inhibition at 10 uM; conditions: read-out: GI; how it was run: as §1
HCC 2998 = assay: Cytotoxicity against human HCC2998 cells assessed as growth inhibition at 10 uM; conditions: read-out: GI
NCI-H522 = assay: Cytotoxicity against human NCI-H522 cells assessed as growth inhibition at 10 uM; conditions: read-out: GI; how it was run: as §1
NCI-H460 = assay: Cytotoxicity against human NCI-H460 cells assessed as growth inhibition at 10 uM; conditions: read-out: GI; how it was run: as §1
HOP-92 = assay: Cytotoxicity against human HOP92 cells assessed as growth inhibition at 10 uM; conditions: read-out: GI
HOP-62 = assay: Cytotoxicity against human HOP62 cells assessed as growth inhibition at 10 uM; conditions: read-out: GI
[8] = Cytotoxicity against human EKVX cells assessed as growth inhibition at 10 uM; conditions: read-out: GI
SR = assay: Cytotoxicity against human SR cells assessed as growth inhibition at 10 uM; conditions: read-out: GI; how it was run: as §1
NCI-H23 = assay: Cytotoxicity against human NCI-H23 cells assessed as growth inhibition at 10 uM; conditions: read-out: GI; how it was run: as §1
Candida albicans [9] = assay: Antifungal activity against Candida albicans ATCC 2091 after 48 hrs by two-fold serial dilution method; conditions: ATCC 2091, 48 h; how it was run: as §2
Candida albicans [10] = assay: Antifungal activity against Candida albicans ATCC 2091 after 48 hrs by two-fold serial dilution method relative to clotrimazole
Pseudomonas aeruginosa [11] = assay: Antibacterial activity against Pseudomonas aeruginosa ATCC 9027 after 24 hrs by two-fold serial dilution method; conditions: ATCC 9027, 24 h; how it was run: as §2
Staphylococcus aureus [12] = assay: Antibacterial activity against Staphylococcus aureus ATCC 6538P after 24 hrs by two-fold serial dilution method; how it was run: as §2
K562 = assay: Cytotoxicity against human K562 cells assessed as growth inhibition at 10 uM; conditions: read-out: GI
RXF 393 = assay: Cytotoxicity against human RXF393 cells assessed as growth inhibition at 10 uM; conditions: read-out: GI; how it was run: as §1
UO-31 = assay: Cytotoxicity against human UO31 cells assessed as growth inhibition at 10 uM; conditions: read-out: GI; how it was run: as §3
OVCAR-8 = assay: Cytotoxicity against human OVCAR8 cells assessed as growth inhibition at 10 uM; conditions: read-out: GI; how it was run: as §1

SMILES	inhibition of growth at 10 µM (RPMI-8226) [%]	Activity (Pseudomonas aeruginosa [1]) [%]	Activity (Shigella flexneri [2]) [%]	MIC (Shigella flexneri [3]) [µg/mL]	zone of inhibition at 1000 µg/mL (Candida albicans [4]) [mm]	zone of inhibition at 1000 µg/mL (Shigella flexneri [5]) [mm]	zone of inhibition at 1000 µg/mL (Staphylococcus aureus [6]) [mm]	zone of inhibition at 1000 µg/mL (Pseudomonas aeruginosa [7]) [mm]	inhibition of growth at 10 µM (NCI/ADR-RES) [%]	inhibition of growth at 10 µM (IGROV-1) [%]	inhibition of growth at 10 µM (M14) [%]	inhibition of growth at 10 µM (Malme-3M) [%]	inhibition of growth at 10 µM (HCC 2998) [%]	inhibition of growth at 10 µM (HOP-92) [%]	inhibition of growth at 10 µM (SR) [%]	MIC (Pseudomonas aeruginosa [11]) [µg/mL]	other results
N#Cc1c(N2CCOCC2)nc(=S)[nH]c1-c1ccco1	57	60	60	125 (≈ 434 µM)	22	22	15	16	59.8	79.3	60.2	97.8	121	112	82.2	–	inhibition of growth at 10 µM (CCRF-CEM): 50.4%; inhibition of growth at 10 µM (T47D): 81.1%; inhibition of growth at 10 µM (PC-3): 57.4%; inhibition of growth at 10 µM (MCF7): 73.3%; inhibition of growth at 10 µM (TK-10): 52.9%; inhibition of growth at 10 µM (CAKI-1): 41.8%; inhibition of growth at 10 µM (A498): 101%; inhibition of growth at 10 µM (SK-OV-3): 45%; inhibition of growth at 10 µM (UACC-62): 56.7%; inhibition of growth at 10 µM (SK-MEL-2): 63%; inhibition of growth at 10 µM (SNB-75): 84.1%; inhibition of growth at 10 µM (SF-295): 52.6%; inhibition of growth at 10 µM (NCI-H522): 50.4%; inhibition of growth at 10 µM (NCI-H460): 49.9%; inhibition of growth at 10 µM (HOP-62): 64.2%; inhibition of growth at 10 µM [8]: 51.2%
N#Cc1c(N2CCCCC2)nc(=S)[nH]c1-c1ccccc1	–	60	60	125 (≈ 422 µM)	22	20	15	16	75.8	–	–	48.7	–	44.5	44.6	–	inhibition of growth at 10 µM (NCI-H23): 81.2%
N#Cc1c(-c2ccccc2)nc(SCC(=O)Nc2ccc(Cl)cc2)[nH]c1=O	–	–	–	–	30	17	20	22	–	–	45	–	84.4	–	–	125 (≈ 315 µM)	MIC (Candida albicans [9]): 125 µg/mL (≈ 315 µM); Activity (Candida albicans [10]): 75%; MIC (Staphylococcus aureus [12]): 3.91 µg/mL (≈ 9.85 µM)
Cn1c(N2CCOCC2)nc(-c2ccc([N+](=O)[O-])cc2)c(C#N)c1=O	39.7	–	–	–	22	17	15	16	–	40.1	–	–	–	44.3	–	–	inhibition of growth at 10 µM (K562): 41.8%; inhibition of growth at 10 µM (RXF 393): 47.7%
Cn1c(N2CCN(Cc3ccccc3)CC2)nc(-c2ccccc2)c(C#N)c1=O	–	–	–	–	22	17	17	18	–	–	–	–	–	–	–	125 (≈ 324 µM)	inhibition of growth at 10 µM (UO-31): 49.1%; inhibition of growth at 10 µM (OVCAR-8): 54.6%
